Source: PubChem (several laboratories)
T cell HTS – T cell immune modulators affecting CD8 T cell-vesicle binding | 0.068% of 330,000 active | response (vesicle binding), % at 7 µM | 2C CD8+ T cell-vesicle binding, flow cytometry; stronger effect = lower value | AID 2052;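 active = response, share of CD8 T cells binding vesicles, and their 90th percentile fluorescence all below set limits, cut at about 80% in these data, passing the limit was not always enough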;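 note: values below 100% mean blocked vesicle binding to the CD8+ T cells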
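Assay system: 2C TCR transgenic mouse naive CD8+ T cells, MACS-purified | Read-out: CD8+ gate FL2 mean fluorescence as % of same-row positive control | Signal: High-throughput flow cytometry with anti-B7-1 and anti-CD8 staining | Timing: Binding step 1.5 h, 37 °C, antibody labelling 20 min, ice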
V-ATPase pH – yeast V-ATPase proton transport regulation by pHLuorin. S. cerevisiae, pHLuorin cytosolic pH fluorescence. 0.37% of 350,000 active. response, % at 10 µM; in the data active = response mostly above about 7.3%, no sharp cut-off; inactive = mostly below about 5.4%; note: actives read high
rCAG binder – molecules binding r(CAG) RNA repeats; r(CAG) RNA repeat, TO-PRO-1 dye displacement fluorescence; inhibition, % at 3 µM; 1.3% of 370,000 active;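 active = inhibition above the plate cutoff, the mean of all test compounds on that plate plus 3 SD, cut at about 35% in these data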;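 note: higher means more dye released from RNA so lower well fluorescence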
Granule exo inh – blocks lytic granule exocytosis; TALL-104 LAMP-1 surface exposure, flow cytometry; cells stimulated with thapsigargin and PMA; inhibition, % at 10 µM; 0.66% of 360,000 active; AID 651702;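 active = inhibition above about 55%, limit read from the data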
MPTP block – blocks calcium-induced mitochondrial swelling | 1.4% of 360,000 active | inhibition, % at 10 µM | isolated mouse mitochondria, Ca2+ swelling absorbance, 30 min | AID 602449;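 active = inhibition of 50% or more, scaled per plate between neutral and stimulator controls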
B2AR ag – human beta-2 adrenergic receptor agonism by FAP; P07550; Am2.2-beta2AR cells, FAP receptor internalization, flow cytometry; response, % (no concentration beside the values); 0.43% of 340,000 active; AID 504454;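 active = response above a set limit, near 3 SD of response in nonfluorescent compounds, cut at about 42% in these data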
Target sequence (P07550 whole entry, looked up): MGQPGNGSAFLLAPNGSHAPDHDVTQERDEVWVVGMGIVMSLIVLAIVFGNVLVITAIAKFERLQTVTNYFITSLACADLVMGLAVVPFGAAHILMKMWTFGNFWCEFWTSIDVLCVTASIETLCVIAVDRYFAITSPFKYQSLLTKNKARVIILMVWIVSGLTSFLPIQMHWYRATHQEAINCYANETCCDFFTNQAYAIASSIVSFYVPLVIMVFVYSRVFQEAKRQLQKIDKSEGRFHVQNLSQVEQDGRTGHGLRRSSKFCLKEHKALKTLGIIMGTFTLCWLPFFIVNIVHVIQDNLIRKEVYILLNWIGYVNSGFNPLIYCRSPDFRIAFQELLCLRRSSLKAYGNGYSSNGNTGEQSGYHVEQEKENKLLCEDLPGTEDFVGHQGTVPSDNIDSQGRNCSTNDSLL
Rh123 counter – mitochondrial membrane potential, counter-screen; shares compounds with MPTP block; isolated mitochondria, Rhodamine 123 fluorescence; inhibition, % at 10 µM; 78% of 5,000 active; AID 624504; in the data active = inhibition above about 22%
MPTP swell DR – MPTP inhibition, dose response swelling confirmation. isolated mitochondria swelling, absorbance. shares compounds with MPTP block. 58% of 780 active. IC50, µM. AID 651561; in the data active = IC50 below about 20 µM
MPTP counter DR – counter-screen for mitochondrial permeability transition pore inhibitors, dose response; shares compounds with MPTP block; AID 651564; 49% of 780 active; IC50, µM; isolated mitochondria counterscreen, fluorescence read-out; in the data active = IC50 below about 80 µM
A number is an active result; – = inactive; · = not tested or not shown; ! = not active in a repeat. The list is not random: actives were taken first. Their share in the collection is about 3.8%.

SMILES	T cell HTS	V-ATPase pH	rCAG binder	Granule exo inh	MPTP block	B2AR ag	Rh123 counter	others
COc1ccc(C(=O)COC(=O)c2ccccc2NS(=O)(=O)c2ccc(O)c([N+](=O)[O-])c2)cc1	–	–	92	–	71	–	51
CC(Nc1ncnc2ccccc12)c1ccccc1 (configuration not stated)	–	–	–	–	96	–	83
O=C(NN=C/C=C/c1ccco1)c1cc(-c2ccc(Cl)cc2)n[nH]1	·	·	–	·	·	·	·
COC[C@@H]1CCCN1c1ccc2c(c1)OCCCN(C1CC1)S2(=O)=O	·	·	–	·	·	·	·
CC(C)(C)c1ccc(NC(=O)C2=CC=CN3CCS(=O)(=O)N=C23)cc1	–	–	–	–	–	–	·
Cc1ccc(Oc2cc([N+](=O)[O-])cc3c2C(=O)Nc2ccccc2O3)cc1	–	–	–	–	56	–	29
C[C@@H]1CCN(C2CC2)S(=O)(=O)c2ccc(N3CCC[C@@H]3CO)cc2O1	·	·	–	·	·	·	·
O=C(Nc1ccccc1F)Nc1ccc([N+](=O)[O-])cc1Cl	–	–	–	–	90	–	92
CC(=NNC(=S)Nc1cccc(C)c1)c1ccccn1	·	–	–	–	52	–	62
CCCCCCCCCCCCC/C=C/[C@@H](O)[C@@H](N)CO	–	–	–	–	98	–	–
Cn1ccnc1SCc1cc(=O)[nH]c2ccccc12	–	–	–	–	87	–	87
CC(=O)Nc1ccc(NC(=O)C(C)OC(=O)c2ccc3c(c2)OCCO3)cc1 (configuration not stated)	–	–	–	–	–	–	·
COc1ccc(C2=NCC(CSc3nnc(-c4ccc5c(c4)OCO5)o3)S2)cc1 (configuration not stated)	–	–	–	–	58	–	81
COC(=O)C1=C(C)N(Cc2ccccc2C(F)(F)F)C(=NCc2cccc(C(F)(F)F)c2)NC1c1ccc(F)cc1 (configuration not stated)	·	·	–	·	·	·	·
CC(CCN1CCC(C(O)(c2ccccc2)c2ccccc2)CC1)Oc1cccc(C(F)(F)F)c1 (configuration not stated)	·	·	–	·	·	·	·
COC(=O)[C@@]12CCCCC3=C1N(CCC3)C(=O)[C@H]2CC(=O)NCCC(C)C	·	·	–	·	·	·	·
COC(=O)[C@]12C[C@H](CC(=O)N3CCC(c4ccccc4)CC3)C(=O)N(CCc3ccc(OC)c(OC)c3)C1=C[C@H](COCc1ccccc1)O[C@@H]2C	·	·	–	·	·	·	·
CC1=NN(c2ccccc2)C(=O)/C1=C/c1c(O)n(-c2ccc(F)cc2)[nH]c1=O	–	–	91	–	61	–	–
CCCCCCSc1nsc(NC(=O)CC(C)C)n1	–	–	–	–	78	–	92
O=C(Nc1cccc2cccnc12)c1ccccc1Cl	–	–	–	–	–	–	·
Cc1cccc(NC(=O)OC2CC3CC2[C@H]2CCCCN2C3)c1 (some centres not stated)	·	·	–	·	·	·	·
COc1cccc(NC(=O)COc2cccc(-n3cnnn3)c2)c1	–	–	–	–	–	–	·
O=C(Nc1cccc(Cl)c1)Nc1nccs1	–	–	–	–	72.3	–	91.6
Cc1onc(-c2ccccc2)c1C(=O)NNC(=S)NC(=O)c1ccc(Br)cc1	–	–	–	–	68	–	29
COC(=O)c1cc(NC(=O)Nc2cccc(Cl)c2)ccc1Cl	–	–	–	–	89.8	–	73.2
SMILES	T cell HTS	V-ATPase pH	rCAG binder	Granule exo inh	MPTP block	B2AR ag	Rh123 counter	others
CCN1CCN(Cc2ccc(NC(=O)c3ccc(C)c(NC(=O)C(=O)c4c[nH]c5ccccc45)c3)cc2C(F)(F)F)CC1	–	–	–	–	94!	50	–
CC(C)(C)c1ccc(C(=O)Nc2cccc([N+](=O)[O-])c2)cc1	–	–	–	–	95	–	85
Cc1onc(-c2ccccc2)c1C(=O)NNC(=S)NC(=O)c1ccc(Cl)cc1Cl	–	–	–	–	104	–	33
O=C1c2cccc3c([N+](=O)[O-])ccc(c23)C(=O)N1CCc1ccccn1	–	–	–	–	–	–	·
COc1cccc(OCCn2cc(C(C)=O)c3ccccc32)c1	–	–	–	–	61	–	56
COC1=C[C@H](C(=O)NCc2ccc(OC)cc2)C(C)C(c2ccccc2)CC1=O (some centres not stated)	·	·	–	·	·	·	·
Cc1ccc(C)c(OCCn2cc(C(=O)O)c3ccccc32)c1	–	–	–	–	–	–	·
O=C(NCc1ccccn1)Nc1cc(Cl)cc(Cl)c1	–	–	–	–	83	–	100
CCOC(=O)[C@@]12CCC3=C1N(CCC3)C(=O)[C@H](CC(=O)NCc1ccc(OC)c(OC)c1)C2	·	·	–	·	·	·	·
CCCCC(CC)Cn1c(O)c(/C=C2\C=NN=C2c2ccccc2)sc1=S (configuration not stated)	–	–	–	–	55	–	–	MPTP swell DR=16;MPTP counter DR=–
COc1ccc(Br)cc1CN(C)CC(O)COc1ccc(Br)cc1 (configuration not stated)	–	–	–	–	80	–	–	MPTP swell DR=18;MPTP counter DR=42
CCCCCCCCN1C(=O)N2Cc3ccccc3C2CS1(=O)=O (configuration not stated)	·	·	–	·	·	·	·
COC(=O)[C@]1(C#N)CC(=O)N(C(C)C)[C@@H]1c1ccccc1	·	·	–	·	·	·	·
Cc1cc(SCC(=O)N/N=C/c2ccc(O)cc2O)nc2ccccc12	–	–	–	–	68	–	71
OCCCNc1ncnc2scc(-c3ccc(Cl)cc3)c12	–	–	–	–	–	–	·
COc1cccc(NC(=O)Nc2ccccc2Br)c1	–	–	–	–	–	–	·
CCCOc1ccc(CSc2nc3ccccc3[nH]2)cc1	–	–	–	–	98	–	92
CCOC(=O)c1ccc(-c2ccc(C=O)o2)cc1	–	–	–	–	–	–	·
